Test results as given in the M2OR odorant receptor database.

Experiments:
Settings in all cases: stereoisomer not certain
UniProt Q8VF52 = molecular target: T1, UniProt Q8VF52
T1 sequence (whole entry): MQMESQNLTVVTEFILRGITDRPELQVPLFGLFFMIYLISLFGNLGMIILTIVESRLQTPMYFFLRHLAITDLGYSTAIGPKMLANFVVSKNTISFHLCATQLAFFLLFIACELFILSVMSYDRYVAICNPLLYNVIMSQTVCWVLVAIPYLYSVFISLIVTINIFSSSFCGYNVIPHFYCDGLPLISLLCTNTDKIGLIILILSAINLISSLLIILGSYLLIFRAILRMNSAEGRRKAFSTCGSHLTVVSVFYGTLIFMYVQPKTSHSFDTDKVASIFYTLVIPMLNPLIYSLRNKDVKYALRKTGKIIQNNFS
Procedure, shortened: (§1)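 Each entry records the cell line, G-protein, co-transfected protein and tags used. Methods varied with the source, often transient luciferase assays in mammalian cell lines. A receptor–molecule pair is called responsive (active) if the original authors judged its signal statistically different from baseline and non-responsive (inactive) otherwise.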

UniProt Q8VFM8 = molecular target: T2, UniProt Q8VFM8
T2 sequence (whole entry): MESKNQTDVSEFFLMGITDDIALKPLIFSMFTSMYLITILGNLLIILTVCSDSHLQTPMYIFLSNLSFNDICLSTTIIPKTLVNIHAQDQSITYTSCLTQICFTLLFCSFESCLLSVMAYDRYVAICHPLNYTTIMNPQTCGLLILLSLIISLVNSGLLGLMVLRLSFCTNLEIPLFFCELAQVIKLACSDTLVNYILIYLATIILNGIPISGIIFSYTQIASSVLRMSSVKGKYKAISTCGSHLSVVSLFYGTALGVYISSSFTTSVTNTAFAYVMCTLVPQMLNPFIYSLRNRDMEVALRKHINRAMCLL
Procedure, shortened: as §1

UniProt Q8VFP5 = molecular target: T3, UniProt Q8VFP5
T3 sequence (whole entry): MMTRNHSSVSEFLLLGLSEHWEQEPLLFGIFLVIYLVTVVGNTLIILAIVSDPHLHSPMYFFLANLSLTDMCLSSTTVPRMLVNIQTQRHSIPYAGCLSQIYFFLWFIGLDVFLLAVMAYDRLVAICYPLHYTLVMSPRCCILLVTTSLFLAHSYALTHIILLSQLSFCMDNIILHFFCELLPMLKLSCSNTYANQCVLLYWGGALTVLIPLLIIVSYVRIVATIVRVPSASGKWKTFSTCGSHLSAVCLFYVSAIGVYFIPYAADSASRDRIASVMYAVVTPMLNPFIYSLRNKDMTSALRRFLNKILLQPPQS
Procedure, shortened: as §1

UniProt Q8VG01 = molecular target: T4, UniProt Q8VG01
T4 sequence (whole entry): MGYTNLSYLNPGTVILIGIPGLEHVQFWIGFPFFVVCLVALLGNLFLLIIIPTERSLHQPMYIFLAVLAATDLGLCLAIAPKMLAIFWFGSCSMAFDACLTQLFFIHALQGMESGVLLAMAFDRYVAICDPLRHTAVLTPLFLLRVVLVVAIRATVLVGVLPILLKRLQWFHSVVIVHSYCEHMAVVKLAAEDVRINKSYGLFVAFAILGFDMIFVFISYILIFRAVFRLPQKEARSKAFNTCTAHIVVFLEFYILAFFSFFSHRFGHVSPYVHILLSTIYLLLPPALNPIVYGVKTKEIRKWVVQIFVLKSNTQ
Procedure, shortened: as §1

UniProt Q8VG27 = molecular target: T5, UniProt Q8VG27
T5 sequence (whole entry): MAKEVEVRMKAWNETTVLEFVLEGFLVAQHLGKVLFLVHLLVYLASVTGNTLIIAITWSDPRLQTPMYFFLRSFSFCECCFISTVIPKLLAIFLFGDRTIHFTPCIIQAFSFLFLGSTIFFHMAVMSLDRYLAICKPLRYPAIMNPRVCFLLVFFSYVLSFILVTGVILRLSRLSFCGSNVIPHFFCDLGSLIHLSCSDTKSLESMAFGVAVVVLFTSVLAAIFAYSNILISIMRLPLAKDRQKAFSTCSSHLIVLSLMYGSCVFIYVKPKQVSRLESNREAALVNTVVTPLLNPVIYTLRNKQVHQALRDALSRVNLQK
Procedure, shortened: as §1

UniProt Q8VG53 = molecular target: T6, UniProt Q8VG53
T6 sequence (whole entry): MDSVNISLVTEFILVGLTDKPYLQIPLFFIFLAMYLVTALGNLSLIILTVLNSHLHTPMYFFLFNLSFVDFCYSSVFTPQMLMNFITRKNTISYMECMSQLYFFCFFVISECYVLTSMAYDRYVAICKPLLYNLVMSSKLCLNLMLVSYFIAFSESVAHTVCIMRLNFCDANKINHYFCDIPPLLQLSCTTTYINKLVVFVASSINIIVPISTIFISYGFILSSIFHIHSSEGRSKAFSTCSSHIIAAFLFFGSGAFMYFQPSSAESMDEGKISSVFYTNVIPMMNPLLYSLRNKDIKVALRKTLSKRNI
Procedure, shortened: as §1

UniProt Q8VG64 = molecular target: T7, UniProt Q8VG64
T7 sequence (whole entry): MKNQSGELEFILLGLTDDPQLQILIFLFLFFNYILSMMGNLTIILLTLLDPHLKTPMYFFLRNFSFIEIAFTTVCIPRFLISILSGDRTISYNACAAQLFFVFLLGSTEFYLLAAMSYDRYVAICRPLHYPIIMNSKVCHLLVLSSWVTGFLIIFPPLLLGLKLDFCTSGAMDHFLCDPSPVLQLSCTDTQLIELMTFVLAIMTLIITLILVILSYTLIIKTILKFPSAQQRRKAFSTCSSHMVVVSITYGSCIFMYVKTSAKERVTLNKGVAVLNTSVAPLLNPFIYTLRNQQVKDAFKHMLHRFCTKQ
Procedure, shortened: as §1

UniProt Q8VGB9 = molecular target: T8, UniProt Q8VGB9
T8 sequence (whole entry): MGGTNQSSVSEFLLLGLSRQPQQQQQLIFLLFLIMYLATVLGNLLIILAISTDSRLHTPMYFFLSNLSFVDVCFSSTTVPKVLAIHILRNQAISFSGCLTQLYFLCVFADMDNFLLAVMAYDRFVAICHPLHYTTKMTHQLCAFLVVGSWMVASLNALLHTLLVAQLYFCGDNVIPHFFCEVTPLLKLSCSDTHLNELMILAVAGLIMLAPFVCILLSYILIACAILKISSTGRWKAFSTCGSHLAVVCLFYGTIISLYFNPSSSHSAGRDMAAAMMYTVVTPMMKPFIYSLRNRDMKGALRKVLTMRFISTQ
Procedure, shortened: as §1

UniProt Q8VGC6 = molecular target: T9, UniProt Q8VGC6
T9 sequence (whole entry): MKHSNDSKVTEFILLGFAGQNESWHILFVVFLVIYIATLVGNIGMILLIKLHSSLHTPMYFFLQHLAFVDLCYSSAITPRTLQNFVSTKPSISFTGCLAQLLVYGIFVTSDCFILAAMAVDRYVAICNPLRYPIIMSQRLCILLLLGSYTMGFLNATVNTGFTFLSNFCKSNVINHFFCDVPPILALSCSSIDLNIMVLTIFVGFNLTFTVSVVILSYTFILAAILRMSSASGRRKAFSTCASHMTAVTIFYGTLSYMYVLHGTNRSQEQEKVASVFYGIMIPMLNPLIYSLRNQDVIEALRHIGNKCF
Procedure, shortened: as §1

UniProt Q8VGJ3 = molecular target: T10, UniProt Q8VGJ3
T10 sequence (whole entry): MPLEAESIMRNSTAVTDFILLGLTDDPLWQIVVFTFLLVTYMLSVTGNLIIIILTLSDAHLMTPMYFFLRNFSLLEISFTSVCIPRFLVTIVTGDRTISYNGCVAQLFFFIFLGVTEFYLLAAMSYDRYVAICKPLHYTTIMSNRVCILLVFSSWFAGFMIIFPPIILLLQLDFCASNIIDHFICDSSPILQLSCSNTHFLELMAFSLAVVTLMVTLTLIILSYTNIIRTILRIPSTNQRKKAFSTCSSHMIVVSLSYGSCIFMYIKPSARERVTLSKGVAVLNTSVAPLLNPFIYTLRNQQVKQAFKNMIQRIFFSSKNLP
Procedure, shortened: as §1

Measured: odorant receptor agonist call

Cc1ccc(OC(=O)Cc2ccccc2)cc1
inactive: UniProt Q8VF52 | UniProt Q8VFM8 | UniProt Q8VFP5 | UniProt Q8VG01 | UniProt Q8VG27 | UniProt Q8VG53 | UniProt Q8VG64 | UniProt Q8VGB9 | UniProt Q8VGC6 | UniProt Q8VGJ3

OCc1ccc2c(c1)OCO2
inactive: UniProt Q8VF52 | UniProt Q8VFM8 | UniProt Q8VFP5 | UniProt Q8VG01 | UniProt Q8VG27 | UniProt Q8VG53 | UniProt Q8VG64 | UniProt Q8VGB9 | UniProt Q8VGC6 | UniProt Q8VGJ3
